Experimental data taken from ChEMBL document CHEMBL1212871, “Lipophilic phenolic antioxidants: correlation between antioxidant profile, partition coefficients and redox properties” (Bioorg Med Chem, 2010).

Key:
[1] = Redox potential at pH 7.3 by differential pulse and cyclic voltametry; format: physicochemical
Procedure, shortened: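 Glassy carbon working electrode, potentials vs Ag/AgCl. 0.1 mM compound (diluted from 10 mM ethanol stock) in pH 7.3 phosphate supporting electrolyte, made from 0.2 M K2HPO4 and KH2PO4. Differential pulse voltammetry was run at 5 mV s^-1. Cyclic voltammetry was run at 50 mV s^-1, with scan rates of 10–100 mV s^-1 also examined.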

[2] = Antioxidant activity assessed as inhibition of AAPH-induced lipid peroxidation in liposomes measured as Trolox equivalent antioxidant capacity; format: functional; details: Liposome
Procedure, shortened: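 Egg phosphatidylcholine LUVs (0.80 mM final) holding a radical-sensitive fluorescent probe were mixed with polyphenol (1.50, 7.50, 15.00 µM final; 1.5% ethanol) and shaken 10 min at 37 °C. Peroxidation was then started with 15.00 mM AAPH. Fluorescence (ex 360/40, em 460/40 nm) was read at 37 °C for 3 h. TEAC = (AUC compound − AUC control)/(AUC Trolox − AUC control). Run in duplicate.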

[3] = tested on: Radical scavenging activity; assay: Antioxidant activity assessed as ratio of IC50 for Trolox to compound for DPPH radical scavenging activity by TEAC assay; format: functional
Procedure, shortened: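 DPPH• (180 µL) received 20 µL ethanolic compound, six concentrations of 1.5 × 10^-5 to 15 × 10^-5 M, prepared in duplicate and assayed in quadruplicate. Absorbance was read every minute for 10 min, then every 5 min for 50 min; ethanol blank = 100% radical. 60-min data were fitted by second-degree polynomial through 100%. TEAC = Trolox IC50 / compound concentration giving 50% bleaching.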

[4] = Antioxidant activity assessed as ratio of IC50 for Trolox to compound for ABTS radical scavenging activity after 20 mins by TEAC assay; format: functional
Procedure, shortened: (§1)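 Six ethanolic compound solutions (1.5 × 10^-5 to 15 × 10^-5 M) were made in duplicate, and 20 µL of each was added to 180 µL ABTS•+ in quadruplicate. Absorbance was read every 5 min over 20 min; ethanol blank = 100% radical. Radical % against concentration at 5 or 20 min was fitted by second-degree polynomial through 100%. TEAC = Trolox IC50 / compound concentration giving 50% bleaching.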

[5] = Antioxidant activity assessed as ratio of IC50 for Trolox to compound for ABTS radical scavenging activity after 5 mins by TEAC assay; format: functional; procedure, shortened: as §1

Row | Redox potential [1] [V] | Compound | Ratio [2] | Ratio IC50 [3] | Ratio IC50 [4] | Ratio IC50 [5]
1 | 0.175 | CCCCCCOC(=O)/C=C/c1ccc(O)c(O)c1 [HEXYLCAFFEATE] | 3.55 | 0.97 | 0.93 | 0.91
2 | 0.125 | CCCCCCNC(=O)CCc1ccc(O)c(O)c1 [HYDROCAFFEOYLHEXYLAMIDE] | 2.08 | 1 | 1.02 | 1.01
3 | 0.139 | O=C(O)CCc1ccc(O)c(O)c1 [DIHYDROCAFFEIC ACID] | 1.75 | 2.05 | 1.41 | 1.16
4 | 0.322 | CCCCCCNC(=O)/C=C/c1ccc(O)c(OC)c1 [FERULOYLHEXYLAMIDE] | 1.22 |  |  | 
5 | 0.162 | CCCCCCNC(=O)/C=C/c1ccc(O)c(O)c1 [CAFFEOYLHEXYLAMIDE] | 2.41 | 1.11 | 1.05 | 1.04
6 | 0.388 | CCCCCCNC(=O)CCc1ccc(O)c(OC)c1 [HYDROFERULOYLHEXYLAMIDE] | 0.68 |  |  | 
7 | 0.125 | CCCCCCOC(=O)CCc1ccc(O)c(O)c1 [HEXYLHYDROCAFFEATE] | 3.49 | 0.99 | 0.96 | 0.96

More lines, now with the values behind:

Row | Compound | Redox potential [1] [V] | Ratio [2] | Ratio IC50 [3] | Ratio IC50 [4] | Ratio IC50 [5]
8 | CCCCCCOC(=O)CCc1ccc(O)c(OC)c1 [HEXYLHYDROFERULATE] | 0.434 | 0.57 |  |  | 
9 | CCCCCCOC(=O)/C=C/c1ccc(O)c(OC)c1 [HEXYLFERULATE] | 0.328 | 1.13 |  |  | 
10 | COc1cc(CCC(=O)O)ccc1O [DIHYDROFERULIC ACID] | 0.41 | 0.22 |  |  | 
11 | O=C(O)/C=C/c1ccc(O)c(O)c1 [CAFFEIC ACID] | 0.183 | 2.23 | 1.29 | 1.27 | 1.14
12 | COc1cc(/C=C/C(=O)O)ccc1O [FERULATE] | 0.35 | 0.79 |  |  | 
